Measurements taken from ChEMBL document CHEMBL1142697, “Beta-lactam screening by specific residues of the OmpF eyelet” (2005).

What was measured:
[1] = system: Klebsiella aerogenes; experiment: Mean lysis diameter of wild type Enterobacter aerogenes EA289 with OmpF by standard disk diffusion method on MH agar; type: functional
In short: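 EA289 is transformed with a plasmid encoding wild-type OmpF and grown in LB at 37 °C with gentle shaking, with kanamycin (50 µg/mL) or IPTG (1 mM) as needed to keep the plasmid. OmpF expression level is checked. For the disk diffusion test, MH broth culture (10^7 bacteria/mL) is spread on MH agar with antibiotic disks. Zone diameter (mm) is read after 24 h at 37 °C, mean of 3–5 experiments.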

[2] = system: Klebsiella aerogenes; experiment: Mean lysis diameter of porin deficient Enterobacter aerogenes EA289 by standard disk diffusion method on MH agar; type: functional
In short: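 Porin-deficient, β-lactamase-expressing E. aerogenes EA289 is grown in Luria Bertani broth at 37 °C with gentle shaking. An MH broth culture at 10^7 bacteria/mL is spread on MH agar and antibiotic-loaded disks are applied. The inhibition diameter (mm) around each disk is read after 24 h at 37 °C, averaged over three to five experiments.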

[3] = system: Klebsiella aerogenes; experiment: Mean lysis diameter of Enterobacter aerogenes EA289 with D113A mutation by standard disk diffusion method on MH agar; type: functional
In short: (§1)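 Porin-deficient, β-lactamase-producing Enterobacter aerogenes EA289 carrying plasmid-borne wild-type OmpF, D113A or D121A. Grown in LB at 37 °C with gentle shaking, with kanamycin (50 µg/mL) or IPTG (1 mM); porin expression checked. Disk diffusion: 3 mL MH broth culture (10^7 bacteria/mL) spread on MH agar, antibiotic disks applied, inhibition diameter (mm) after 24 h at 37 °C. Mean of 3–5 experiments, versus the wild-type OmpF strain.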

[4] = system: Klebsiella aerogenes; experiment: Mean lysis diameter was measured against Enterobacter aerogenes EA289 with D121A mutation by standard disk diffusion method on MH agar; type: functional; in short: as §1
[5] = system: Escherichia coli; experiment: Bacterial susceptibility induced by D113 mutation in Escherichia coli OmpF; type: functional, organism-based; in short: as §1
[6] = system: Escherichia coli; experiment: Bacterial susceptibility induced by D121 mutation in Escherichia coli OmpF; type: functional, organism-based; in short: as §1

CC1(C)S[C@@H]2[C@H](NC(=O)[C@H](N)c3ccccc3)C(=O)N2[C@H]1C(=O)O [AMPICILLIN]
Lysis diameter [1]: 6 mm
Lysis diameter [2]: 6 mm
Lysis diameter [3]: 16 mm
Lysis diameter [4]: 7 mm

CO/N=C(\C(=O)N[C@@H]1C(=O)N2C(C(=O)O)=C(COC(C)=O)CS[C@H]12)c1csc(N)n1 [CEFOTAXIME]
Lysis diameter [1]: 17 mm
Lysis diameter [2]: 15 mm
Lysis diameter [3]: 23 mm
Lysis diameter [4]: 18 mm

CC(C)(O/N=C(\C(=O)N[C@@H]1C(=O)N2C(C(=O)[O-])=C(C[n+]3ccccc3)CS[C@H]12)c1csc(N)n1)C(=O)O [CEFTAZIDIME]
Lysis diameter [1]: 11 mm
Lysis diameter [2]: 8 mm
Lysis diameter [3]: 20 mm
Lysis diameter [4]: 15 mm

CO/N=C(\C(=O)N[C@@H]1C(=O)N2C(C(=O)[O-])=C(C[N+]3(C)CCCC3)CS[C@H]12)c1csc(N)n1 [CEFEPIME]
Lysis diameter [1]: 27 mm
Lysis diameter [2]: 19 mm
Susceptibility [5]: +/-
Lysis diameter [3]: 30 mm
Susceptibility [6]: +/-
Lysis diameter [4]: 29 mm

CO[C@@]1(NC(=O)Cc2cccs2)C(=O)N2C(C(=O)O)=C(COC(N)=O)CS[C@@H]21 [CEFOXITIN]
Lysis diameter [1]: 7 mm
Lysis diameter [2]: 6 mm
Lysis diameter [3]: 16 mm
Lysis diameter [4]: 12 mm

CO/N=C(\C(=O)N[C@@H]1C(=O)N2C(C(=O)[O-])=C(C[n+]3cccc4c3CCC4)CS[C@H]12)c1csc(N)n1 [CEFPIROME]
Lysis diameter [1]: 26 mm
Lysis diameter [2]: 19 mm
Lysis diameter [3]: 31 mm
Lysis diameter [4]: 31 mm
